The source made the active and inactive calls. The rule behind the calls is not given here.
Key:
Mus musculus [1] = assay: Toxicity against C57BL/6J mouse assessed as weight loss at 30 mg/kg, ip administered as single dose measured after 24 hrs; assay type: organism-based; set-up: dose 30 mg/kg, route intraperitoneal; settings: in vivo
How it was run: (§1)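 Male C57BL/6J mice, 12 weeks, 23-25 g, acclimatized one week on standard chow, 12 h/12 h light/dark, 22 °C; 4 per group. Fasted 12 h during dark cycle, then one i.p. injection (0.5 mL) of compound or vehicle (DMSO dissolved in RPMI 1640). Free access to chow for 24 h, then body weight recorded and behaviour observed. Weight data mean ± SEM, n=4.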

Mus musculus [2] = assay: Toxicity against C57BL/6J mouse assessed as signs of suffering at 30 mg/kg, ip administered as single dose measured after 24 hrs; assay type: organism-based; set-up: dose 30 mg/kg, route intraperitoneal; settings: in vivo; how it was run: as §1
Mus musculus [3] = assay: Toxicity against C57BL/6J mouse assessed as altered behaviour at 30 to 75 mg/kg, ip administered as single dose measured after 24 hrs; assay type: organism-based; set-up: dose 30-75 mg/kg, route intraperitoneal; settings: in vivo; how it was run: as §1
SK-BR-3 [4] = assay: Induction of apoptosis in human SKBR3 cells assessed as cleavage of PARP by Western blot analysis; assay type: functional, cell-based; settings: TDE = time-dependent effect
How it was run: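 SK-Br3 cells treated for up to 48 h, then immunoblotted for PARP on a 4-12% SDS gel. Intact PARP at 116 kDa, cleavage fragment at 89 kDa. Chemiluminescent detection with β-actin reprobe as loading control. At least two independent experiments.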

[5] = Selectivity ratio of IC50 for human HL7702 cells to IC50 for human SKBR3 cells; assay type: ADME, cell-based; settings: HL7702 cells (normal) versus SKBR3 cells, read-out: Ratio IC50
[6] = molecular target: Receptor tyrosine-protein kinase erbB-2 (Homo sapiens) (UniProt P04626); assay: Inhibition of HER2 phosphorylation in human SK-BR-3 cells after 2 hrs by Western blot analysis; assay type: cell-based
How it was run: (§2)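 SK-Br3 cells treated for set times (6, 12 or 24 h; p-HER2 also at 2 h), trypsinized, and lysed in Tris pH 7.5/EDTA/NaCl/PMSF buffer. Equal protein resolved by SDS-PAGE (3-8% gel for HER2 forms, 4-12% gel for AKT/ERK). Blots blocked in 2.5% milk/TBS-T, primary antibody overnight at 4 °C, HRP secondary, chemiluminescence; β-actin reprobe as loading control. At least two independent experiments.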

SK-BR-3 [7] = assay: Cytotoxicity against human SKBR3 cells transfected with FASN specific siRNA assessed as cell death up to 10 uM by MTT assay; assay type: functional, cell-based
How it was run: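 SK-Br3 cells transfected with a pool of three FASN-specific siRNAs (72 h), run alongside control-transfected cells. MTT viability read after 24 h compound exposure instead of 48 h. Knockdown checked by FASN immunoblot with β-actin. Mean±SEM of three experiments in duplicate; Student's t-test against the same concentration in control-transfected cells.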

Mus musculus [8] = assay: Toxicity against C57BL/6J mouse assessed as change in food intake at 30 to 75 mg/kg, ip administered as single dose measured after 24 hrs; assay type: organism-based; set-up: dose 30-75 mg/kg, route intraperitoneal; settings: in vivo; how it was run: as §1
FASN/HER2 (Homo sapiens) [9] = molecular target: T1, FASN/HER2 (Homo sapiens) (UniProt P04626+P49327); assay: Inhibition of FASN/HER2 in human SK-BR-3 cells assessed as reduction in p-ERK1/2 levels after 6 hrs by Western blot analysis; assay type: cell-based; how it was run: as §2
MDA-MB-231 = assay: Cytotoxicity against human MDA-MB-231 cells; assay type: functional, cell-based
How it was run: (§3)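 MTT colorimetric assay: cells seeded at 5 or 7 x 10³ cells/well, attached overnight, then given fresh medium with a range of compound concentrations for 48 h at 37 °C, 5% CO2. MTT added for 3 h, formazan dissolved in DMSO, absorbance read at 570 or 540 nm. IC50 as mean±SEM from at least two independent experiments in duplicate or triplicate.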

Mus musculus [10] = assay: Toxicity against C57BL/6J mouse assessed as weight loss at 30 to 75 mg/kg, ip administered as single dose measured after 24 hrs; assay type: organism-based; set-up: dose 30-75 mg/kg, route intraperitoneal; settings: in vivo; how it was run: as §1
[11] = molecular target: Receptor tyrosine-protein kinase erbB-2 (Homo sapiens) (UniProt P04626); assay: Inhibition of HER2 signaling in human SK-BR-3 cells up to 24 hrs; assay type: cell-based; how it was run: as §2
[12] = molecular target: Carnitine O-palmitoyltransferase 1, liver isoform (Rattus norvegicus, UniProt P32198); assay: Stimulation of rat CPT1A expressed in Pichia pastoris mitochondrial using [3H]carnitine after 3 mins by forward exchange method; assay type: ADME; settings: 0.05 h
How it was run: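 Mitochondria isolated from GS115 Pichia pastoris expressing rat CPT1A, used in a forward exchange assay with 200 µM inhibitor, 2 mM L-[³H]carnitine, 80 µM palmitoyl-CoA, 20 mM HEPES pH 7.0, 1% fatty-acid-free albumin and 40-75 mM KCl. Incubated 3 min at 30 °C, stopped with perchloric acid, butanol-extracted [³H]palmitoylcarnitine counted. Mean±SEM of at least three independent mitochondrial preparations.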

Mus musculus [13] = assay: Toxicity against C57BL/6J mouse assessed as distress at 30 to 75 mg/kg, ip administered as single dose measured after 24 hrs; assay type: organism-based; set-up: dose 30-75 mg/kg, route intraperitoneal; settings: in vivo; how it was run: as §1
SK-HEP1 = assay: Cytotoxicity against human SKHEP1 cells; assay type: functional, cell-based; how it was run: as §3
SK-BR-3 [14] = assay: Effect on total ERK1/2 protein levels in human SKBR3 cells up to 24 hrs; assay type: functional, cell-based; how it was run: as §2
[15] = Cytotoxicity against human HCC827 cells; assay type: functional, cell-based; how it was run: as §3
[16] = Antiproliferative activity against human HMEpC cells; assay type: cell-based; how it was run: as §3
[17] = Selectivity ratio of IC50 for human HMEpC cells to IC50 for human SKBR3 cells; assay type: ADME, cell-based, SK-BR-3; settings: HMEpC cells (normal) versus SKBR3 cells, read-out: Ratio IC50
[18] = molecular target: Receptor tyrosine-protein kinase erbB-2 (Homo sapiens) (UniProt P04626); assay: Inhibition of HER2 phosphorylation in human SK-BR-3 cells after 6 hrs by Western blot analysis; assay type: cell-based
How it was run: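 SK-Br3 cells treated for 6, 12 or 24 h, harvested with trypsin-EDTA, lysed in Tris-HCl pH 7.5/EDTA/NaCl/PMSF buffer at 4 °C. Equal protein run on 3-8% SDS-PAGE and transferred to nitrocellulose. Membranes probed overnight at 4 °C with anti-phospho-HER2 mouse monoclonal, then peroxidase secondary and chemiluminescence. Re-probed for β-actin as loading control. Gels are representative of at least two independent experiments.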

MCF7 = assay: Cytotoxicity against human MCF7 cells; assay type: functional, cell-based; how it was run: as §3
NCI-H460 = assay: Cytotoxicity against human H460 cells; assay type: functional, cell-based; how it was run: as §3
[19] = Antiproliferative activity against human HL7702 cells; assay type: cell-based; settings: L02; how it was run: as §3
Mus musculus [20] = assay: Toxicity against C57BL/6J mouse assessed as signs of suffering at 30 to 75 mg/kg, ip administered as single dose measured after 24 hrs; assay type: organism-based; set-up: dose 30-75 mg/kg, route intraperitoneal; settings: in vivo; how it was run: as §1
SK-OV-3 = assay: Cytotoxicity against human SKOV3 cells; assay type: functional, cell-based; how it was run: as §3
BT-20 = assay: Cytotoxicity against human BT20 cells; assay type: functional, cell-based; how it was run: as §3
Bel-7402 = assay: Cytotoxicity against human Bel7402 cells; assay type: functional, cell-based; how it was run: as §3
SK-BR-3 [21] = assay: Effect on total HER2 protein levels in human SKBR3 cells up to 6 hrs by ELISA; assay type: functional, cell-based
A549 = assay: Cytotoxicity against human A549 cells; assay type: functional, cell-based; how it was run: as §3
HCT-116 = assay: Cytotoxicity against human HCT116 cells; assay type: functional, cell-based; how it was run: as §3
[22] = molecular target: Fatty acid synthase (Homo sapiens) (UniProt P49327); assay: Inhibition of FASN in human SK-BR-3 cells assessed as oxidation of NADPH at 4 uM after 24 hrs by Spectrophotometric analysis relative to control; assay type: cell-based
FASN/HER2 (Homo sapiens) [23] = molecular target: T1, FASN/HER2 (Homo sapiens); assay: Inhibition of FASN/HER2 in human SK-BR-3 cells assessed as reduction in p-AKT levels after 6 hrs by Western blot analysis; assay type: cell-based; how it was run: as §2
PANC-1 = assay: Cytotoxicity against human PANC1 cells; assay type: functional, cell-based; how it was run: as §3
SK-BR-3 [24] = assay: Effect on total AKT protein levels in human SKBR3 cells up to 24 hrs; assay type: functional, cell-based; how it was run: as §2
SK-BR-3 [25] = assay: Cytotoxicity against human SKBR3 cells; assay type: functional, cell-based
How it was run: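 SK-Br3 cells (McCoy's 5A, 10% FBS) in MTT assay: seeded at 5 or 7 x 10³ cells/well, attached overnight, exposed 48 h to a range of concentrations. MTT 3 h at 37 °C, formazan in DMSO, absorbance at 570 or 540 nm. IC50 as mean±SEM of two independent experiments in triplicate.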

ZR-75-1 = assay: Cytotoxicity against human ZR-75-1 cells; assay type: functional, cell-based; how it was run: as §3
A-431 = assay: Cytotoxicity against human A431 cells; assay type: functional, cell-based; how it was run: as §3
SK-BR-3 [26] = assay: Cytotoxicity against human SKBR3 cells after 48 hrs by MTT assay; assay type: functional, cell-based; settings: SK-BR-3, 48 h; how it was run: as §3
SK-BR-3 [27] = assay: Effect on total HER protein levels in human SKBR3 cells up to 24 hrs; assay type: functional, cell-based; how it was run: as §2
SK-BR-3 [28] = assay: Effect on total HER2 protein levels in human SKBR3 cells up to 6 hrs by Western blot analysis; assay type: functional, cell-based; how it was run: as §2
HepG2 = assay: Cytotoxicity against human HepG2 cells; assay type: functional, cell-based; how it was run: as §3
AU565 = assay: Cytotoxicity against human AU565 cells; assay type: functional, cell-based; how it was run: as §3

Receptor tyrosine-protein kinase erbB-2 (Homo sapiens), sequence (P04626 whole entry, canonical isoform): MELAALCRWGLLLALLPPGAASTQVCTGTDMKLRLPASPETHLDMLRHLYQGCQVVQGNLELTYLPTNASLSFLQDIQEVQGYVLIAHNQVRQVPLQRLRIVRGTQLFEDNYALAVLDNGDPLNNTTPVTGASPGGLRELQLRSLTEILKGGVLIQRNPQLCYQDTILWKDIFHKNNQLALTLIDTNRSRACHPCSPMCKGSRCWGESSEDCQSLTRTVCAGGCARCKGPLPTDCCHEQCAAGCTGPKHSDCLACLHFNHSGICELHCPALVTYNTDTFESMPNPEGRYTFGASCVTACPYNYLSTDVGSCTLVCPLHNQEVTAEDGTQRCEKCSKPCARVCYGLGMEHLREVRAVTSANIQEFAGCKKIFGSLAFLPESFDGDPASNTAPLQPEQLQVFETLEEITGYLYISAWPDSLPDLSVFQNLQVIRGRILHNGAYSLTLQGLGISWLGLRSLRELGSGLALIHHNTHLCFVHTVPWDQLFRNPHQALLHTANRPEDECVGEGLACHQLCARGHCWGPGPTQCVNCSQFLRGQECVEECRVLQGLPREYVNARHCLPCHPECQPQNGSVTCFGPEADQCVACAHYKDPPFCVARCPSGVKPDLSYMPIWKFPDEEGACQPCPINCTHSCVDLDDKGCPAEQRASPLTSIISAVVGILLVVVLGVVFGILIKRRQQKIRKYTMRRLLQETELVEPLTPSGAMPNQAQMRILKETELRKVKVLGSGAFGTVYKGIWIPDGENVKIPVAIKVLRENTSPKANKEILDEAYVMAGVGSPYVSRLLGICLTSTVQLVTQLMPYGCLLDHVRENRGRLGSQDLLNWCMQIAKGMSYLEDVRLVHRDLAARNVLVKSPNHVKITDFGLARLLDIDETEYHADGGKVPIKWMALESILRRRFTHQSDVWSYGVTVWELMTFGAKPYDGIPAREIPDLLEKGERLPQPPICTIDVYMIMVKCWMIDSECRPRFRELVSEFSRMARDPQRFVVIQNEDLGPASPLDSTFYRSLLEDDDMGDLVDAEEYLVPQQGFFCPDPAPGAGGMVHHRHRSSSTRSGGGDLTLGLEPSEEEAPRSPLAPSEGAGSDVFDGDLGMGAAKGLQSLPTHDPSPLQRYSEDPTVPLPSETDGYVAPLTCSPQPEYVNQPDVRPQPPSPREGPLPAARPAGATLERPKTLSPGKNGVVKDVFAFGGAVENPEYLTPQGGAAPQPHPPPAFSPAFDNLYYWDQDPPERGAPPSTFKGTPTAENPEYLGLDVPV
T1 sequence (P04626 whole entry, looked up): as the sequence (P04626 whole entry, canonical isoform) above
T1 sequence (P49327 whole entry, looked up): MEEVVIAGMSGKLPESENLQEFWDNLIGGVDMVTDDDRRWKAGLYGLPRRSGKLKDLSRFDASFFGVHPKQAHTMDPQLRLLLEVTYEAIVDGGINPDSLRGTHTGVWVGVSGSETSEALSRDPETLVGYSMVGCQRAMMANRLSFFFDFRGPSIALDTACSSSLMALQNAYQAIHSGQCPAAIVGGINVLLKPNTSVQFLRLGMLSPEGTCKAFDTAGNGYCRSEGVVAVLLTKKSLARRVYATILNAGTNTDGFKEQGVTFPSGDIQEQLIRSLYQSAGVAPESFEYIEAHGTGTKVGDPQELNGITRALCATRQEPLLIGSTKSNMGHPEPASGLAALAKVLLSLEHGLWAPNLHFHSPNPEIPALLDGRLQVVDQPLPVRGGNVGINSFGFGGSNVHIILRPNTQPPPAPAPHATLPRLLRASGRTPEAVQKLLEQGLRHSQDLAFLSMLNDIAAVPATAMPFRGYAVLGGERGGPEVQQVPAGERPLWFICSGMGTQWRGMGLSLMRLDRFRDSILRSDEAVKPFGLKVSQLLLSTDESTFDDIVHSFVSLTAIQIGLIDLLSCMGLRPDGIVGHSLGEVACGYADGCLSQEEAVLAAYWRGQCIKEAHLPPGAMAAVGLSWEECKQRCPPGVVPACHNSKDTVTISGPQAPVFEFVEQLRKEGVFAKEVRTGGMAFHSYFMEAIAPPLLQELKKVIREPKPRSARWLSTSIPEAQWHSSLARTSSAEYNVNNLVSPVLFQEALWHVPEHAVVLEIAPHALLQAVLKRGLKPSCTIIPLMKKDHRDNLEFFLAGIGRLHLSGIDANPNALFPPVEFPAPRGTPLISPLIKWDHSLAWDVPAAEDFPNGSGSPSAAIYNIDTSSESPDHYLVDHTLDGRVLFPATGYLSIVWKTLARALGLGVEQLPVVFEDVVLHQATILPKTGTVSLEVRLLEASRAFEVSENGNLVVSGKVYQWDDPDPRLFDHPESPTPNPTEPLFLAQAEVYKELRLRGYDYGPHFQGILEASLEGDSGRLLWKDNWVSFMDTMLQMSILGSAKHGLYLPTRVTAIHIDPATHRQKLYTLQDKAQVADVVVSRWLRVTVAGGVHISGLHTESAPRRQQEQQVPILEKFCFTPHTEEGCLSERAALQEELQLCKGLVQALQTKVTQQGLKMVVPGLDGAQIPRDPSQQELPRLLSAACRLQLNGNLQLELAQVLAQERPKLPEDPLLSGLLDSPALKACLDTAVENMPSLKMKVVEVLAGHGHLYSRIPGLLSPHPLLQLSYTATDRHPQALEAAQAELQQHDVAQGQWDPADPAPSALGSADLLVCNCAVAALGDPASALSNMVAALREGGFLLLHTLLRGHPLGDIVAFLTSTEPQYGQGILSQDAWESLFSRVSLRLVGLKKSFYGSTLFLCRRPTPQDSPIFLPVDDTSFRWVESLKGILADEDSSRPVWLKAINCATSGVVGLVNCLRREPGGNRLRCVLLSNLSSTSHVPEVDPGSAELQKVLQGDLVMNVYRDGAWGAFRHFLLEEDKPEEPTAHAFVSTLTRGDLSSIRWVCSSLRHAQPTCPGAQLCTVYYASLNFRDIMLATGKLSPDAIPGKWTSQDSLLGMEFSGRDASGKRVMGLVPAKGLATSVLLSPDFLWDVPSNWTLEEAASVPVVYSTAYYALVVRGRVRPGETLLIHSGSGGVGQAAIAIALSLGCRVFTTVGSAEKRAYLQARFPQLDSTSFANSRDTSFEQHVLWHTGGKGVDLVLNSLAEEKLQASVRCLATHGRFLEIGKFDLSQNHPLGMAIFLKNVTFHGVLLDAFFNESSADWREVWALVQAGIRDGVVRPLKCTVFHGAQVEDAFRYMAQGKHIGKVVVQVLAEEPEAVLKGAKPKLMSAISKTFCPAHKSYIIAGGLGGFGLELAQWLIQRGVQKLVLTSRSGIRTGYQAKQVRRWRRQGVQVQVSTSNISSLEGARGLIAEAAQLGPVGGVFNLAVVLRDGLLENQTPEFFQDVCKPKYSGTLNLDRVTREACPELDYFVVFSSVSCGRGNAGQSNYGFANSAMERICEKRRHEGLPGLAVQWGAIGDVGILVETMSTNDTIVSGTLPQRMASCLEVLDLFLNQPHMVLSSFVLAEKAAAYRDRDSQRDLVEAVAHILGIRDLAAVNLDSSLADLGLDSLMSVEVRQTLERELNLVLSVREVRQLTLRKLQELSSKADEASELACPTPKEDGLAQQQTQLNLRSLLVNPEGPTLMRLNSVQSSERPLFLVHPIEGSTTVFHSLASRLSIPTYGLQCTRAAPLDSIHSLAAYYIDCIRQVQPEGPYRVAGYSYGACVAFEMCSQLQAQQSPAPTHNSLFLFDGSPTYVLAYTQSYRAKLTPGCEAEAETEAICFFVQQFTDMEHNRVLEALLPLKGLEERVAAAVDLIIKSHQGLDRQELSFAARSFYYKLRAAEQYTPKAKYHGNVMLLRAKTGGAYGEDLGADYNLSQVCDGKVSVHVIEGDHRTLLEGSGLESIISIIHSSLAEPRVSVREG
Fatty acid synthase (Homo sapiens), sequence (P49327 whole entry, looked up): as above

## C=C1C(=O)O[C@H](CCCCCCCC)[C@H]1C(=O)O (relative stereo)
Mus musculus [1]
  Activity: 21%
Mus musculus [2]
  Activity: Toxic

## O=C(Oc1ccc(-c2ccc(OC(=O)c3cc(O)c(O)c(O)c3)cc2)cc1)c1cc(O)c(O)c(O)c1
Mus musculus [3]
  Activity: Non-toxic
SK-BR-3 [4]
  Activity: tde
[5]
  selectivity ratio: 10
[6]
  inhibition: Active
SK-BR-3 [7]
  Activity: inactive
Mus musculus [8]
  Activity: Non-toxic
FASN/HER2 (Homo sapiens) [9]
  inhibition: Active
MDA-MB-231
  IC50: 5 µM
Mus musculus [10]
  Activity: Non-toxic
[11]
  inhibition: Active
[12]
  Activity: Non-toxic
Mus musculus [13]
  Activity: Non-toxic
SK-HEP1
  IC50: 56 µM
SK-BR-3 [14]
  Activity: inactive
[15]
  IC50: 14 µM
[16]
  IC50: 31 µM
[17]
  selectivity ratio: 8
[18]
  inhibition: Active
MCF7
  IC50: 3.8 µM
NCI-H460
  IC50: 9 µM
[19]
  IC50: 41 µM
Mus musculus [20]
  Activity: Non-toxic
SK-OV-3
  IC50: 5 µM
BT-20
  IC50: 17 µM
Bel-7402
  IC50: 40 µM
SK-BR-3 [21]
  Activity: inactive
A549
  IC50: 17 µM
HCT-116
  IC50: 4 µM
[22]
  inhibition: 90%
FASN/HER2 (Homo sapiens) [23]
  inhibition: Active
PANC-1
  IC50: 2.1 µM
SK-BR-3 [24]
  Activity: inactive
SK-BR-3 [25]
  IC50: 4 µM
ZR-75-1
  IC50: 1.9 µM
A-431
  IC50: 1.4 µM
SK-BR-3 [26]
  IC50: 4 µM
SK-BR-3 [27]
  Activity: inactive
SK-BR-3 [28]
  Activity: inactive
HepG2
  IC50: 70 µM
AU565
  IC50: 24 µM

Reference: ChEMBL document CHEMBL2086320, “New synthetic inhibitors of fatty acid synthase with anticancer activity” (J Med Chem, 2012)
